Experimental data: article PMC7115577 (Peptides, 2005)

What was measured:
Format in all cases: cell-based
[1] = test system: human polymorphonuclear leukocytes (PMN); test: Chemotaxis assay
[2] = test system: isolated guinea pig ileum (GPI); test: Potentiation of the BK-induced contraction of GPI; settings: analogue alone, cumulative GPI contraction curves
In short: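 Guinea pig ileum strips (1.5 cm) suspended in Tyrode solution at 37 °C; isotonic contractions recorded under 500 mg resting tension. Concentration–response curves were built for the agonist, and pD2 was derived from them.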

[3] = test system: guinea pig ileum; settings: calyculin 100 nM, BK 20 nM, BPP9α 20 nM
In short: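 Ileum segments (1.5 cm) in Tyrode at 37 °C, isotonic recording under 500 mg resting tension. The phosphatase inhibitor was added either at the peak of the BK contraction, before the potentiating peptide, or 1 min before the combined BK/peptide challenge, with washes between. Traces are from four to six separate experiments.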

In the case of `CC(C)C[C@H](NP(=O)(O)O[C@@H]1O[C@@H](C)[C@H](O)[C@@H](O)[C@H]1O)C(=O)N[C@@H](Cc1c[nH]c2ccccc12)C(=O)O` [phosphoramidon], the “migration index (MI) of BK in the presence of inhibitor” value ([1]; BK 10^−8 M, phosphoramidon 10^−7 M, 5 min preincubation) is reported as 1.19 ± 0.03.
With `C[C@H](N[C@@H](CCc1ccccc1)C(=O)O)C(=O)N1[C@H](C(=O)O)C[C@@H]2CCC[C@@H]21` [ramiprilat] the “effect on migratory activity of the nonpeptide agonist FR190997” value [1] was “could not be accelerated” and the “migration index (MI) of BK in the presence of inhibitor” value ([1]; BK 10^−7 M, ramiprilat 10 nM) was 1.69 ± 0.26.
In the case of “DArg-Arg-Pro-Hyp-Gly-Thi-Ser-Pro-ɛAbu(ßPh)-Arg”, the “pD2-value of enzymatically more stable BK analogue” value [2] is reported as 6.65 ± 0.14.
With calyculin the “influence on the potentiation of the BK-induced contraction” value [3] was “no influence”.
